Experimental data reported in ChEMBL document CHEMBL5344453, “Selective Recognition of c-KIT 1 G-Quadruplex by Structural Tuning of Heteroaromatic Scaffolds and Side Chains” (ACS Med Chem Lett, 2024).
The source made the active and inactive calls. The calls are words filed in the database; no cut-off is given here.

Legend:
[1] = Reduction of c-KIT protein expression in human K562 cells at 11 uM measured after 24 hrs by Western blotting analysis relative to control; format: functional; settings: K562, read-out: INH
Outline: (§1)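 K562 cells were treated with ligand (3 and 6 μM or 5.5 and 11 μM). c-KIT protein was measured by Western blot with GAPDH as the housekeeping reference, relative to control.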

[2] = test system: K562; assay: Attenuation of proto-oncogene expression in human c-KIT-positive K562 cells assessed as reduction in c-KIT oncogene expression at 11 uM measured after 24 hrs by qRT-PCR analysis relative to control; format: functional
Outline: (§2)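 K562 cells treated 24 h at two doses per ligand (3 and 6 μM, 5.5 and 11 μM; positive control 2 and 4 μM). c-KIT, c-MYC and BCL-2 mRNA measured by qRT-PCR and normalized to housekeeping gene 18s, relative to untreated control.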

[3] = test system: K562; assay: Induction of apoptosis in human K562 cells assessed as apoptosis at 11 uM incubated for 24 hrs by FITC-Annexin V and PI analysis; format: functional
Outline: (§3)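 K562 cells were treated with ligand (3 and 6 μM or 5.5 and 11 μM) and dual-stained with annexin V and PI. Early and late apoptotic populations were quantified by flow cytometry dot plot analysis.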

[4] = test system: K562; assay: Attenuation of proto-oncogene expression in human c-KIT-positive K562 cells assessed as reduction in c-KIT oncogene expression at 5.5 uM measured after 24 hrs by qRT-PCR analysis relative to control; format: functional; outline: as §2
[5] = Effect on proto-oncogene expression in human c-KIT-positive K562 cells assessed as upregulation in c-MYC oncogene expression at 5.5 uM measured after 24 hrs by qRT-PCR analysis relative to control; format: functional; outline: as §2
[6] = Effect on proto-oncogene expression in human c-KIT-positive K562 cells assessed as down regulation in BCL-2 oncogene expression at 11 uM measured after 24 hrs by qRT-PCR analysis relative to control; format: functional; outline: as §2
[7] = test system: Quadruplex DNA; assay: Stabilization of G-quadruplex c-KIT2 5-FAM-GGGCGGGCGCGAGGGAGGGG-TAMRA-3 (unknown origin) assessed as change in melting temperature at 1 uM incubated for 1 hr in dark condition by FRET-based melting assay; format: nucleic-acid assay
Outline: (§4)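 FRET melting of dual-fluorophore-tagged oligonucleotides (200 nM) in 60 mM potassium cacodylate buffer, pH 7.4, with ligand at 1 μM; ΔTm taken against the ligand-free oligonucleotide Tm as control.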

[8] = test system: Quadruplex DNA; assay: Stabilization of fluorophore tagged G-quadruplex c-KIT1 (unknown origin) assessed as change in melting temperature in presence of 0 to 100 equiv calf thymus DNA at 1 uM incubated for 1 hr in dark condition by competitive FRET-based melting assay; format: nucleic-acid assay
Outline: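 Competitive FRET melting with fluorophore-labeled c-KIT 1 G-quadruplex and 1 μM ligand. Unlabeled calf thymus DNA was added at 0, 1, 5, 10, 50 and 100 molar equivalents over the labeled DNA, and ΔTm was monitored.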

[9] = test system: Quadruplex DNA; assay: Stabilization of G-quadruplex c-MYC 5-FAM-TGGGGAGGGTGGGGAGGGTGGGGAAGG-TAMRA- 3 (unknown origin) assessed as change in melting temperature at 1 uM incubated for 1 hr in dark condition by FRET-based melting assay; format: nucleic-acid assay; outline: as §4
[10] = Effect on proto-oncogene expression in human c-KIT-positive K562 cells assessed as upregulation in c-MYC oncogene expression at 11 uM measured after 24 hrs by qRT-PCR analysis relative to control; format: functional; outline: as §2
[11] = test system: Quadruplex DNA; assay: Stabilization of G-quadruplex VEGF 5-FAM-CGGGGCGGGCCGGGGGCGGGGT-TAMRA-3 (unknown origin) assessed as change in melting temperature at 1 uM incubated for 1 hr in dark condition by FRET-based melting assay; format: nucleic-acid assay; outline: as §4
[12] = test system: Quadruplex DNA; assay: Stabilization of G-quadruplex h-TELO 5-FAM-TTGGGTTAGGGTTAGGGTTAGGGA-TAMRA-3 (unknown origin) assessed as change in melting temperature at 1 uM incubated for 1 hr in dark condition by FRET-based melting assay; format: nucleic-acid assay; outline: as §4
[13] = Reduction of BCL-2 oncogene expression in human K562 cells transfected with BCL-2 plasmid construct assessed as reduction in luciferase expression at 5.5 uM measured after 36 hrs by luciferase reporter assay; format: functional
Outline: (§5)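 K562 cells were transfected with luciferase plasmids carrying the c-KIT, c-MYC or BCL-2 promoter G4. They were then treated with ligand (3 and 6 μM or 5.5 and 11 μM), and relative luciferase expression was measured.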

[14] = test system: Quadruplex DNA; assay: Stabilization of G-quadruplex BCL2 5-FAM-AGGGGCGGGCGCGGGAGGAAGGGGGCGGGAGCGGGGCTG-TAMRA-3 (unknown origin) assessed as change in melting temperature at 1 uM incubated for 1 hr in dark condition by FRET-based melting assay; format: nucleic-acid assay; outline: as §4
[15] = test system: Quadruplex DNA; assay: Stabilization of calf thymus […] ds DNA 5-FAM-CAATCGGATCGAATTCGATCCGATTG-TAMRA-3 assessed as change in melting temperature at 1 uM incubated for 1 hr in dark condition by FRET-based melting assay; format: nucleic-acid assay; settings: Bos taurus; outline: as §4
[16] = Cytotoxicity against HEK293 cells assessed as cell viability measured after 24 hrs by XTT formazan assay; format: toxicity, cell-based; settings: human
[17] = Reduction of c-KIT protein expression in human K562 cells at 5.5 uM measured after 24 hrs by Western blotting analysis relative to control; format: functional; outline: as §1
[18] = Reduction of c-MYC oncogene expression in human K562 cells transfected with c-MYC plasmid construct assessed as reduction in luciferase expression at 5.5 uM measured after 36 hrs by luciferase reporter assay; format: functional
Outline: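 Promoter luciferase reporter: K562 cells transfected with a c-MYC promoter G4-containing luciferase-expressing plasmid, then ligand-treated at two doses each (3 and 6 μM, or 5.5 and 11 μM); read-out as relative luciferase expression, reported as percent reduction.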

[19] = Reduction of BCL-2 oncogene expression in human K562 cells transfected with BCL-2 plasmid construct assessed as reduction in luciferase expression at 11 uM measured after 36 hrs by luciferase reporter assay; format: functional; outline: as §5
[20] = test system: K562; assay: Induction of apoptosis in human K562 cells assessed as apoptosis at 5.5 uM incubated for 24 hrs by FITC-Annexin V and PI analysis; format: functional; outline: as §3
[21] = Reduction of c-KIT oncogene expression in human K562 cells transfected with c-KIT plasmid construct assessed as reduction in luciferase expression at 11 uM measured after 36 hrs by luciferase reporter assay; format: functional; outline: as §5
[22] = Reduction of c-KIT oncogene expression in human K562 cells transfected with c-KIT plasmid construct assessed as reduction in luciferase expression at 5.5 uM measured after 36 hrs by luciferase reporter assay; format: functional; outline: as §5
[23] = Induction of cell permeation in human c-KIT-positive K562 cell membrane assessed as fold increase in (G- quadruplex/antibody complex) BG4 foci at 5.5 uM measured after 24 hrs by immunofluorescence assay; format: functional
Outline: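 K562 cells were treated with ligand (3 or 5.5 μM) and immunostained with G4-specific antibody BG4. Nuclear BG4 foci were counted by confocal microscopy and expressed relative to untreated cells.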

[24] = Effect on proto-oncogene expression in human c-KIT-positive K562 cells assessed as upregulation in BCL-2 oncogene expression at 5.5 uM measured after 24 hrs by qRT-PCR analysis relative to control; format: functional; outline: as §2
[25] = test system: Quadruplex DNA; assay: Stabilization of G-quadruplex c-KIT1 5-FAM-GGGAGGGCGCTGGGAGGAGGG-TAMRA-3 (unknown origin) assessed as change in melting temperature at 1 uM incubated for 1 hr in dark condition by FRET-based melting assay; format: nucleic-acid assay; outline: as §4
[26] = Reduction of c-MYC oncogene expression in human K562 cells transfected with c-MYC plasmid construct assessed as reduction in luciferase expression at 11 uM measured after 36 hrs by luciferase reporter assay; format: functional; outline: as §5
[27] = test system: K562; assay: Cytotoxicity against human c-KIT-positive K562 cells assessed as cell viability measured after 24 hrs by XTT formazan assay; format: functional, cell-based; settings: K562, 24 h
[28] = test system: MCF7; assay: Cytotoxicity against human MCF7 cells assessed as cell viability measured after 24 hrs by XTT formazan assay; format: functional, cell-based; settings: MCF7, 24 h
[29] = test system: K562; assay: Induction of cell cycle arrest in human K562 cells assessed as accumulation at G0/G1 phase at 5.5 to 11 uM incubated for 24 hrs by propidium iodide based assay; format: functional; settings: dose 5.5-11 µM
Outline: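 K562 cells were treated with ligand (3 and 6 μM or 5.5 and 11 μM) and stained with propidium iodide. The fraction of cells in each cell-cycle phase was determined by flow cytometry.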

**Q.** Which inhibition at 11 µM [1] does the source give for `CN(C)CCCNC(=O)c1ccc(-n2cc(-c3ccc4oc5ccccc5c4c3)nn2)cc1` here?
**A.** -15.8%

**Q.** And the inhibition at 11 µM [2]?
**A.** 3%

**Q.** What about the Activity [3] of the same compound?
**A.** 11%

**Q.** And the inhibition at 5.5 µM [4]?
**A.** > 1%

**Q.** And the Activity [5]?
**A.** 23%

**Q.** And the Activity [6]?
**A.** 5%

**Q.** What about the ΔTm [7] of the same compound?
**A.** < 3 °C

**Q.** And the Activity [8]?
**A.** Active

**Q.** What about the ΔTm [9] of the same compound?
**A.** < 3 °C

**Q.** What about the Activity [10] of the same compound?
**A.** 31%

**Q.** And the ΔTm [11]?
**A.** < 3 °C

**Q.** And the ΔTm [12]?
**A.** < 3 °C

**Q.** What about the inhibition at 5.5 µM [13] of the same compound?
**A.** 9.5%

**Q.** And the ΔTm [14]?
**A.** < 3 °C

**Q.** And the ΔTm [15]?
**A.** < 3 °C

**Q.** And the IC50 at 24 h [16]?
**A.** ≥ 50 µM

**Q.** What about the inhibition at 5.5 µM [17] of the same compound?
**A.** 7.8%

**Q.** And the inhibition at 5.5 µM [18]?
**A.** 6.2%

**Q.** What about the inhibition at 11 µM [19] of the same compound?
**A.** 14%

**Q.** What about the Activity [20] of the same compound?
**A.** 1%

**Q.** And the inhibition at 11 µM [21]?
**A.** 7.6%

**Q.** What about the inhibition at 5.5 µM [22] of the same compound?
**A.** 3.3%

**Q.** And the “fold change (FC)” value [23]?
**A.** 1.8

**Q.** What about the Activity [24] of the same compound?
**A.** 8%

**Q.** What about the ΔTm [25] of the same compound?
**A.** < 3 °C

**Q.** What about the inhibition at 11 µM [26] of the same compound?
**A.** 10.1%

**Q.** What about the IC50 [27] of the same compound?
**A.** 11.7 µM

**Q.** And the IC50 [28]?
**A.** ≥ 19 µM

**Q.** What about the Activity [29] of the same compound?
**A.** inactive
